These results are taken from ChEMBL document CHEMBL1165950, “Design and synthesis of new potent anticancer pyrazoles with high FLT3 kinase inhibitory selectivity” (Bioorg Med Chem, 2010).

One assay relates to ACHN. Put plainly: Cytotoxicity against human ACHN cells assessed as cell growth at 0.01 uM after 48 hrs by sulforhodamine B assay. It is filed as functional. Conditions: read-out: Activity. In general terms: Sulforhodamine B stains cellular protein and so reports cell mass.
A further assay has as its system DU-145. Put plainly: Cytotoxicity against human DU145 cells assessed as cell growth at 0.01 uM after 48 hrs by sulforhodamine B assay. It is filed as functional. Particulars: DU-145, 48 h, read-out: Activity.
In the next assay the test system is SR. Nature of the assay: Cytotoxicity against human SR cells assessed as cell growth at 0.01 uM after 48 hrs by sulforhodamine B assay. The format is functional. Particulars: read-out: Activity.
In assay [1] the test system is NCI-H226. Put plainly: Cytotoxicity against human NCI-H226 cells assessed as cell growth at 0.01 uM after 48 hrs by sulforhodamine B assay. It is filed as functional. Conditions: NCI-H226, 48 h, read-out: Activity.
In a further assay the test system is CCRF-CEM. Nature of the assay: Cytotoxicity against human CCRF-CEM cells assessed as cell growth at 10 uM. Particulars: read-out: Activity. It is filed as functional. The method in brief:
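Single-dose NCI-60 screen at 10 µM. Cells were grown in RPMI 1640 with 5% FBS and 2 mM L-glutamine, then treated for 48 h at 37 °C. Protein was measured by SRB staining with absorbance at 515 nm. Percentage growth was recorded, and inhibition percentage was calculated as 100 minus growth percentage.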

The test system of a further assay is HCC 2998. Put plainly: Cytotoxicity against human HCC2998 cells assessed as cell growth at 100 nM after 48 hrs by sulforhodamine B assay. The format is functional. Conditions: HCC 2998, 48 h, read-out: Activity.
The next assay concerns SF-295. Put plainly: Cytotoxicity against human SF295 cells assessed as cell growth at 100 nM after 48 hrs by sulforhodamine B assay. The format is functional. Conditions: SF-295, 48 h, read-out: Activity.
In assay [2] the test system is NCI-H226. Put plainly: Growth inhibition of human NCI-H226 cells after 48 hrs by sulforhodamine B assay. The format is functional. Particulars: NCI-H226, 48 h; for CC50: read-out: LC50 (the source's name). The essentials: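 NCI 60-cell screen, five-dose mode. Cells grown in RPMI 1640 with 5% FBS and 2 mM L-glutamine and plated at 5000-40,000 cells/well according to doubling time. After 24 h preincubation, a Tz plate was TCA-fixed. Five concentrations (10-fold or 1/2 log dilutions) were applied for 48 h at 37 °C. SRB staining read at 515 nm. IC50 taken from [(Ti-Tz)/(C-Tz)]×100 = 50.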

Assay [3] can be described thus: Cytotoxicity against human […] cells assessed as cell growth at 10 uM. It is filed as functional. Particulars: read-out: Activity. The essentials: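 NCI-60 screen: cells grown in RPMI 1640 with 5% FBS and 2 mM L-glutamine, plated at 5000–40,000 cells/well according to doubling time, and preincubated 24 h at 37 °C, 5% CO2. The single 10 µM dose (DMSO stock) was added, then incubated 48 h. Cells were TCA-fixed and stained with 0.4% SRB, read at 515 nm, and growth % calculated against time-zero and control plates.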

The subject of assay [4] is NCI-H226. Put plainly: Cytotoxicity against human NCI-H226 cells assessed as cell growth at 1 uM after 48 hrs by sulforhodamine B assay. The format is functional. Conditions: NCI-H226, 48 h, read-out: Activity.
The subject of the next assay is UO-31. Nature of the assay: Cytotoxicity against human UO31 cells assessed as cell growth at 10 uM after 48 hrs by sulforhodamine B assay. Conditions: UO-31, 48 h, read-out: Activity. The format is functional.
Another assay relates to SK-MEL-28. Nature of the assay: Cytotoxicity against human SK-MEL-28 cells assessed as cell growth at 100 nM after 48 hrs by sulforhodamine B assay. Conditions: SK-MEL-28, 48 h, read-out: Activity. The format is functional.
Assay [5] deals with NCI-H226. Put plainly: Cytotoxicity against human NCI-H226 cells assessed as cell growth at 100 nM after 48 hrs by sulforhodamine B assay. The format is functional. Conditions: NCI-H226, 48 h, read-out: Activity.
Another assay relates to MDA-MB-435. Nature of the assay: Cytotoxicity against human MDA-MB-435 cells assessed as cell growth at 0.01 uM after 48 hrs by sulforhodamine B assay. It is filed as functional. Particulars: MDA-MB-435, 48 h, read-out: Activity.
Assay [6] concerns MCF7. Nature of the assay: Cytotoxicity against human MCF7 cells assessed as cell growth at 0.001 uM after 48 hrs by sulforhodamine B assay. The format is functional. Particulars: MCF7, 48 h, read-out: Activity.
The subject of assay [7] is MCF7. Put plainly: Cytotoxicity against human MCF7 cells assessed as cell growth at 1 uM after 48 hrs by sulforhodamine B assay. It is filed as functional. Conditions: MCF7, 48 h, read-out: Activity.
Assay [8] addresses Receptor-type tyrosine-protein kinase FLT3 (Homo sapiens, UniProt P36888). Nature of the assay: Inhibition of FLT3 by HotSpot assay.
The target of assay [9] is Receptor-type tyrosine-protein kinase FLT3 (Homo sapiens) (UniProt P36888). Put plainly: Inhibition of FLT3 at 10 uM by HotSpot assay.

The structures appear in SMILES notation.

Chain of Receptor-type tyrosine-protein kinase FLT3 (Homo sapiens) (P36888 whole entry): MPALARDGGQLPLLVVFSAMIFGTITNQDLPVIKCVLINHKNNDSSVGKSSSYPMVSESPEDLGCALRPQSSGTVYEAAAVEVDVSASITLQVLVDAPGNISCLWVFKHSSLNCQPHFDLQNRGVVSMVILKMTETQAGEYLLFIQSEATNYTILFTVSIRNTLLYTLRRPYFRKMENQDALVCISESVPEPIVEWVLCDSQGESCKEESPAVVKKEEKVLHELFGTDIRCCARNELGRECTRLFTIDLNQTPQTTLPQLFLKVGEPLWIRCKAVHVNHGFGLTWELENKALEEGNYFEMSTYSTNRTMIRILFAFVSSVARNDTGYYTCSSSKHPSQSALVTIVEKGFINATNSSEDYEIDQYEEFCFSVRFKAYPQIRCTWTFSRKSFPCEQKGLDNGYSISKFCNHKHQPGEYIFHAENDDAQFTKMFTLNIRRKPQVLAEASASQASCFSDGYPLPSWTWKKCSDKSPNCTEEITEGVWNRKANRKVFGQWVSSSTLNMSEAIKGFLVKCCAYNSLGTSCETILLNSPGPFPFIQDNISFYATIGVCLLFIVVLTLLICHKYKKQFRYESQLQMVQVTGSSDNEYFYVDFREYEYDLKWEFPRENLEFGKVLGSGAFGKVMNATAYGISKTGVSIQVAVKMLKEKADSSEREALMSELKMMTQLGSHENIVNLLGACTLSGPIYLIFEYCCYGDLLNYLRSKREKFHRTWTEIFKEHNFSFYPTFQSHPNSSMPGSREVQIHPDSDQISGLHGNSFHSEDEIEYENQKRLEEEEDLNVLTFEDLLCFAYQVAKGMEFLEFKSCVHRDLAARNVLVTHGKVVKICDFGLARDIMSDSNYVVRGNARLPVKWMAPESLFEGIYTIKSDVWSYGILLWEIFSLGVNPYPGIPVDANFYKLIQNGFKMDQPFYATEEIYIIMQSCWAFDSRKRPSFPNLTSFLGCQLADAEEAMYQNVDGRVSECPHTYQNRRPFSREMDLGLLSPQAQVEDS
Chain of Receptor-type tyrosine-protein kinase FLT3 (P36888 whole entry): as above

For `COc1cc(C)cc(-c2nn(CC#N)cc2-c2ccc(-c3cccc(C(C)=O)c3)nc2)c1`, the growth at 0.01 µM in the assay with ACHN came out at 90%; with DU-145, 98%; in the assay with SR it was 103%; with NCI-H226 [1], 88%; with MDA-MB-435, 94%. Moreover, the growth at 10 µM is 15.4% in the assay on CCRF-CEM, 17.7% in [3] and -6% with UO-31. Also, the growth at 0.1 µM with HCC 2998 was 81%; in the assay on SF-295, 75%; with SK-MEL-28, 74%; with NCI-H226 [5], 86%. The compound further registered a GI50 in the assay on NCI-H226 [2] of 4.29 µM. Moreover, in the assay on NCI-H226 [2], the TGI was 82.3 µM. Besides, the CC50 in the assay on NCI-H226 [2] is above 100 µM. In addition, the growth at 1 µM with NCI-H226 [4] is 29%; in the assay on MCF7 [7], 7%. Also, the growth at 0.001 µM in the assay with MCF7 [6] amounted to 94%.
Consider `COc1cc(C)cc(-c2c(-c3ccnc(-c4ccc(C(C)=O)cc4)c3)cnn2CC#N)c1`, for which the growth at 0.01 µM in the assay with ACHN was found to be 96%; with DU-145, 100%; in the assay with SR it was 95%; with NCI-H226 [1], 93%; in the assay on MDA-MB-435, 91%. Further, the growth at 10 µM in the assay with CCRF-CEM stood at 53.7%; in [3], 67.6%; in the assay on UO-31 it was 15%. The growth at 0.1 µM in the assay on HCC 2998 came out at 104%; with SF-295 it was 85%; in the assay on SK-MEL-28, 95%; in the assay with NCI-H226 [5] it was 96%. This compound also showed a GI50 in the assay on NCI-H226 [2] of 5.47 µM. In the assay on NCI-H226 [2], this compound had a total growth inhibition concentration (TGI) above 100 µM. For the same compound, the CC50 in the assay on NCI-H226 [2] is above 100 µM. For the same compound, the values for the growth at 1 µM in the assay with NCI-H226 [4] and with MCF7 [7] were 34% and 16%, respectively. Further, the growth at 0.001 µM in the assay on MCF7 [6] is 96%.
Take `COc1cc(C)cc(-c2c(-c3ccnc(-c4ccc(N(C)C)cc4)c3)cnn2CC#N)c1`: half-maximal inhibition in assay [8] (IC50) required 1.74 µM. In addition, the results for the growth at 10 µM (with CCRF-CEM; in [3]; in the assay on UO-31) were 3.55%, 0.08% and 7%, respectively. The inhibition in assay [9] was 82.3%.
Take `Cc1cc(O)cc(-c2nn(CC#N)cc2-c2ccnc(-c3ccc(Oc4ccccc4)cc3)c2)c1`: the growth at 0.01 µM stood at 95% in the assay with ACHN; 96% with DU-145; 95% in the assay on SR; 89% in the assay on NCI-H226 [1]; 95% in the assay with MDA-MB-435. For the same compound, the growth at 0.1 µM came to 107% in the assay on HCC 2998, 87% in the assay with SF-295, 95% in the assay with SK-MEL-28 and 95% with NCI-H226 [5]. Moreover, the GI50 in the assay on NCI-H226 [2] is 3.22 µM. Also, the TGI in the assay with NCI-H226 [2] is 12.2 µM. Further, the CC50 in the assay on NCI-H226 [2] was found to be 64.5 µM. For the same compound, the values for the growth at 1 µM with NCI-H226 [4] and in the assay with MCF7 [7] were 6% and -34%, respectively. Further, the growth at 10 µM in the assay on UO-31 is -81%. For the same compound, in the assay on MCF7 [6], the growth at 0.001 µM came out at 92%.
For the compound `Cc1cc(O)cc(-c2nn(CC#N)cc2-c2ccnc(-c3ccc(N(C)C)cc3)c2)c1`, the growth at 0.01 µM stood at 82% in the assay on ACHN; 97% in the assay on DU-145; 93% in the assay with SR; 94% in the assay on NCI-H226 [1]; 91% in the assay on MDA-MB-435. For the same compound, the figures for the growth at 10 µM (in the assay with CCRF-CEM; in assay [3]; with UO-31) were 40.3%, 41.6% and -19%, respectively. Besides, the growth at 0.1 µM in the assay on HCC 2998 came out at 87%; in the assay on SF-295, 78%; with SK-MEL-28, 96%; with NCI-H226 [5], 100%. For the same compound, it took 4.18 µM to inhibit growth with NCI-H226 [2] by half (GI50). Besides, total growth inhibition in the assay on NCI-H226 [2] (TGI) required 21.8 µM. The CC50 in the assay with NCI-H226 [2] is above 100 µM. The growth at 1 µM was 19% in the assay with NCI-H226 [4] and 10% in the assay on MCF7 [7]. Also, the growth at 0.001 µM with MCF7 [6] was found to be 97%.
As to `COc1cc(C)cc(-c2nn(CC#N)cc2-c2ccnc(-c3ccc(N(C)C)cc3)c2)c1`, the growth at 0.01 µM in the assay on ACHN was determined as 98%; in the assay with DU-145, 99%; in the assay with SR it was 97%; in the assay on NCI-H226 [1] it was 105%; in the assay on MDA-MB-435, 94%. The growth at 0.1 µM with HCC 2998 stood at 20%; in the assay with SF-295 it was 3%; with SK-MEL-28, 44%; with NCI-H226 [5], 49%. Besides, the GI50 in the assay on NCI-H226 [2] came out at 0.968 µM. In the assay on NCI-H226 [2], this compound had a TGI of 127 µM. Besides, the CC50 with NCI-H226 [2] is above 100 µM. Besides, the growth at 1 µM in the assay on NCI-H226 [4] stood at 3%; in the assay on MCF7 [7], 7%. In addition, the growth at 0.001 µM in the assay with MCF7 [6] was found to be 104%.

The GI50 is the concentration giving 50% growth inhibition. Lower therefore signals greater sensitivity of the cells. As a reminder, the TGI is the concentration giving total growth inhibition. A word on the IC50: it is the concentration at which inhibition is half-maximal. By inhibition is commonly meant the drop in the measured response relative to a control, in per cent. A high value points to a response far below the control.
